Test results as given in publication PMC8183215 (Journal for Immunotherapy of Cancer, 2021).
Residues, ends and D or L forms follow the SMILES beside them.

Experiment: In vitro plasma stability
Assay type: in vitro ADME
Details: rat, pH 7.4
In short: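 Test compound prepared as a 1000 ng/mL stock in 0.01 M Tris-HCl (pH 7.4), then mixed in equal volume with rat plasma and incubated at 37 °C. Samples were taken at 0, 2, 5, 10, 30 and 60 min, and methanol was added to precipitate protein. After centrifugation at 12 000 rpm for 15 min and a second spin of the supernatant, UPLC-MS peak areas gave the half-life.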

Row | Compound | half-life at 500 ng/mL [min]
1 | CC(C)C[C@H](NC(=O)[C@H](CCCCN)NC(=O)[C@H](CCCNC(=N)N)NC(=O)[C@@H]1CCCN1C(=O)[C@H](CCC(=O)O)NC(=O)CNC(=O)[C@H](Cc1ccc(O)cc1)NC(=O)[C@H](C)NC(=O)[C@@H](N)CO)C(=O)O [peptide 1] (H-SAYGEPRKL-OH; N-terminus and C-terminus assumed) | ~5
2 | CC[C@H](C)[C@H](NC(=O)[C@@H](N)[C@@H](C)O)C(=O)N[C@@H](Cc1c[nH]c2ccccc12)C(=O)N[C@@H](CCSC)C(=O)N[C@@H](CC(C)C)C(=O)N[C@@H](CC(C)C)C(=O)N[C@@H](CCSC)C(=O)N[C@@H](CC(C)C)C(=O)N[C@@H](CCC(N)=O)C(=O)O [peptide 2] (H-TIWMLLMLQ-OH) | ~5
